Data as given in ChEMBL document CHEMBL2407086, “Semisynthesis, cytotoxic activity, and oral availability of new lipophilic 9-substituted camptothecin derivatives” (ACS Med Chem Lett, 2013).

Key:
[1] = test system: HeLa; assay: Cytotoxicity against human HeLa cells after 72 hrs by MTT assay; type: functional, cell-based
In short: (§1)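 Cell growth measured by MTT read-out after 72 h continuous drug exposure. IC50 values derived from at least three independent experiments.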

[2] = Effective permeability of the compound in human Caco2 cells at 50 uM after 15 to 90 mins in presence of sodium azide; type: ADME, cell-based; conditions: Caco-2, with sodium azide (concentration not stated), read-out: Peff
In short: (§2)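 Caco-2 monolayers dosed at 50 μM. Transport measured in both directions, apical to basal (Pab) and basal to apical (Pba), in separate runs with and without the metabolic inhibitor sodium azide. Permeability coefficients were calculated with sink or non-sink equations. Values are means of three independent experiments.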

[3] = Effective permeability of the compound in human Caco2 cells at 50 uM after 15 to 90 mins; type: ADME, cell-based; conditions: Caco-2, read-out: Peff; in short: as §2
[4] = test system: MDA-MB-231; assay: Cytotoxicity against human MDA-MB-231 cells after 72 hrs by MTT assay; type: functional, cell-based; conditions: MDA-MB-231, 72 h; in short: as §1
[5] = test system: PC-3; assay: Cytotoxicity against human PC3 cells after 72 hrs by MTT assay; type: functional, cell-based; conditions: PC-3, 72 h; in short: as §1
[6] = test system: MCF7; assay: Cytotoxicity against human MCF7 cells after 72 hrs by MTT assay; type: functional, cell-based; conditions: MCF7, 72 h; in short: as §1
[7] = test system: A2780; assay: Cytotoxicity against human A2780 cells after 72 hrs by MTT assay; type: functional, cell-based; conditions: A2780, 72 h; in short: as §1
[8] = test system: MOLT-4; assay: Cytotoxicity against human MOLT4 cells after 72 hrs by MTT assay; type: functional, cell-based; conditions: MOLT-4, 72 h; in short: as §1
[9] = test system: K562; assay: Cytotoxicity against human K562 cells after 72 hrs by MTT assay; type: functional, cell-based; conditions: K562, 72 h; in short: as §1
[10] = test system: A549; assay: Cytotoxicity against human A549 cells after 72 hrs by MTT assay; type: functional, cell-based; conditions: A549, 72 h; in short: as §1
[11] = test system: K562; assay: Ratio of topotecan IC50 to compound IC50 for human K562 cells; type: functional

Row | SMILES | IC50 [1] | Papp at 50 µM [2] | Papp at 50 µM [3] | IC50 [4] | IC50 [5] | IC50 [6] | IC50 [7] | IC50 [8] | IC50 [9] | IC50 [10] | Ratio IC50 [11]
1 | CC[C@@]1(O)C(=O)OCc2c1cc1n(c2=O)Cc2cc3c(CNC(C)=O)c(O)ccc3nc2-1 | > 5000 nM | 1.52 ×10⁻⁶ cm/s | 1.17 ×10⁻⁶ cm/s |  |  |  |  |  |  |  | 
2 | CC[C@@]1(O)C(=O)OCc2c1cc1n(c2=O)Cc2cc3c(CN(C)C)c(O)ccc3nc2-1 [TOPOTECAN] |  | 2.88 ×10⁻⁶ cm/s | 1.77 ×10⁻⁶ cm/s | > 500 nM | 62 nM | 63 nM | 33 nM | 19 nM | 500 nM | 354 nM | 
3 | CC[C@@]1(O)C(=O)OCc2c1cc1n(c2=O)Cc2cc3c(CN4C(=O)c5ccccc5C4=O)c(O)ccc3nc2-1 | 1270 nM |  |  |  |  |  |  |  |  |  | 
4 | CC[C@@]1(O)C(=O)OCc2c1cc1n(c2=O)Cc2cc3c(CN4CCCC4=O)c(O)ccc3nc2-1 | > 5000 nM | 1.33 ×10⁻⁶ cm/s | 0.48 ×10⁻⁶ cm/s |  |  |  |  |  |  |  | 
5 | CC[C@@]1(O)C(=O)OCc2c1cc1n(c2=O)Cc2cc3c(CN4C(=O)C=CC4=O)c(O)ccc3nc2-1 | > 5000 nM |  |  |  |  |  |  |  |  |  | 
6 | CC[C@@]1(O)C(=O)OCc2c1cc1n(c2=O)Cc2cc3cc(O)ccc3nc2-1 [HYDROXYCAMPTOTHECIN] |  | 1.01 ×10⁻⁶ cm/s | 7.88 ×10⁻⁶ cm/s |  |  |  |  |  |  |  | 
7 | CC[C@@]1(O)C(=O)OCc2c1cc1n(c2=O)Cc2cc3c(CN4C(=O)C5=C(CCCC5)C4=O)c(O)ccc3nc2-1 | 214 nM |  |  | > 500 nM | 103 nM | 159 nM | 41 nM | 15 nM | > 500 nM | 346 nM | 
8 | CC[C@@]1(O)C(=O)OCc2c1cc1n(c2=O)Cc2cc3c(CN4C(=O)C5=C(CCCC5)C4=O)c(OC)ccc3nc2-1 | 173 nM | 2.58 ×10⁻⁶ cm/s | 4.91 ×10⁻⁶ cm/s | 500 nM | 51 nM | 78 nM | 28 nM | 14 nM | 109 nM | 226 nM | 5
9 | CC[C@@]1(O)C(=O)OCc2c1cc1n(c2=O)Cc2cc3ccccc3nc2-1 [CAMPTOTHECIN] | 24 nM | 1 ×10⁻⁶ cm/s | 7.88 ×10⁻⁶ cm/s | 162 nM | 78 nM | 26 nM | 13 nM | 0.04 nM | 31 nM | 99 nM | 
